Assays:
[1] = biological target: T1, FLAT-expressing Hek293 cells (Rattus norvegicus, UniProt P97612, DEL9-76); assay: [3H]-anandamide accumulation in FLAT-expressing Hek293 cells; type: cell-based
T1 sequence (P97612 with tags, fused parts or gaps DEL9-76): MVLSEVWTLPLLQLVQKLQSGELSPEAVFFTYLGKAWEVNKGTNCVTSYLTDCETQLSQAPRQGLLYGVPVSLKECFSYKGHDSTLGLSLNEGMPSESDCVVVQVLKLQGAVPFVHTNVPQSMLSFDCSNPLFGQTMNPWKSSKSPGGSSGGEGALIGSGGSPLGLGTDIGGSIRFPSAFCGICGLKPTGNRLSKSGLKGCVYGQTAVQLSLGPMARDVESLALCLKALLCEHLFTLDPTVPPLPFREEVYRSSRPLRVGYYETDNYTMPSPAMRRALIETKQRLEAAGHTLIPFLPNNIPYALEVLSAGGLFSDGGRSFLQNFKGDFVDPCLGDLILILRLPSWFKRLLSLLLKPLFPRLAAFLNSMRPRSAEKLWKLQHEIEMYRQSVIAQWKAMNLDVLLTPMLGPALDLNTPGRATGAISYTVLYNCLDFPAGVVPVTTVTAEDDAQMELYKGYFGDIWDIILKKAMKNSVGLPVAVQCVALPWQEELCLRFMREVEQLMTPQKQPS

[2] = tested on: formalin-induced nocifensive behavior; assay: Formalin-induced pain behavior in mice; type: in vivo, mouse; conditions: formalin test, antagonist 1 mg-kg^-1, i.p.
Summary of the method: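 Mice get intraplantar 5% formalin (20 μL). Nocifensive behaviour is scored in phase I (0–5 min) and phase II (5–45 min). Test compound is given i.p. at 0.01–1 mg-kg−1. In the antagonism arm, CB1, CB2 and TRPV-1 antagonists are each given at 1 mg-kg−1 i.p. Six mice per group; mean±SEM; two-way ANOVA with Bonferroni versus vehicle-injected controls.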

SMILES | effect on [3H]-anandamide accumulation ([1]; FLAT-expressing Hek293 cells) | effect of antagonist on antinociceptive actions of systemic ARN272 [2] | further results
CCCCC/C=C\C/C=C\C/C=C\C/C=C\CCCC(=O)NCc1ccoc1 [UCM707] | prevented |  | 
COc1ccc(C(=O)c2c(C)n(CCN3CCOCC3)c3cc(I)ccc23)cc1 [AM630] |  | ineffective | 
CCCCC/C=C\C/C=C\C/C=C\C/C=C\CCCC(=O)Nc1ccc(O)cc1C [VDM11] | prevented |  | 
CCCCC/C=C\C/C=C\C/C=C\C/C=C\CCCC(=O)NCCO [anandamide, N-arachidonoylethanolamine] |  |  | effect on [3H]-anandamide accumulation ([1]; non-radioactive anandamide 100 μM): prevented
CCCCCC=CCC=CCC=CCC=CCCCC(=O)Nc1ccc(O)cc1 [AM404, N-(4-hydroxyphenyl)-eicosa-5,8,11,14-tetraenamide] |  |  | IC50 [1]: 4 µM
Cc1c(C(=O)NN2CCCCC2)nn(-c2ccc(Cl)cc2Cl)c1-c1ccc(I)cc1 [AM251] |  | suppressed | 
CC(C)(C)c1ccc(/C=C/C(=O)Nc2ccc3c(c2)OCCO3)cc1 [AMG9810] |  | ineffective | 
CCCCCCCC/C=C\CCCCCCCC(=O)N[C@H](CO)Cc1ccc(O)cc1 [OMDM-1] | prevented |  | 

Source: PMC3245783 (Nature neuroscience, 2011)
